IEC-6 cytotox: counter-screen for KLF5 inhibitors: cytotoxicity in IEC-6 cells | IEC-6 cytotoxicity, luminescence viability | inhibition, % at 5 µM | 0.78% of 290,000 active | AID 1825;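 note: 0% = plate median of test compound wells and 100% = cytotoxic reference compound wells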
MT stabilizer: microtubule stabilizers in HeLa cells | HeLa tubulin immunostaining HCS, 24 h; share of cells brighter than vehicle mean+2SD | % tubulin-high responders, % at 10 µM | 0.83% of 200,000 active | AID 2205;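 active = plate Z-score above 3 for both tubulin-high and condensed-nucleus cell shares, with cell loss under 80%, at 10 µM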;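 note: anti alpha tubulin signal scored within the nucleus-defined area of each cell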
BaF3 tox: parental Ba/F3 viability inhibition as JAK2V617F counter-screen; CellTiter-Glo ATP luminescence; inhibition, % at 5.6 µM; AID 1486; 1.1% of 220,000 active;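 active = inhibition above a per-campaign cutoff, the mean inhibition of all tested compounds plus 3 SD, cut at about 27% in these data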;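 note: 0% = DMSO wells and 100% = JAK Inhibitor I control wells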
bCat nuc transl: beta-catenin nuclear translocation modulation. HeLa beta-catenin nuclear translocation, immunofluorescence imaging. nuclear translocation activity, % at 5 µM. 0.3% of 190,000 active. AID 1665;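 active = nuclear translocation activity above 50% at 5 µM, with a well cell count of 50 or more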;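 note: per-cell ratio of nuclear to cytoplasmic median beta-catenin stain intensity; plate controls were DMSO negative control for no effect and GSK-3 inhibitor IX positive control for full effect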
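Test system: HeLa cells, endogenous beta-catenin; Compound: single 5 µM dose plus 0.02–20 µM confirmation series; Times: compound exposure 24 h at 37°C; Signal: fluorescence imaging of beta-catenin antibody stain plus DAPI; Read-out: % activation, nuclear-to-cytoplasmic median beta-catenin signal ratio per cell.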
Ba/F3 V617F tox: loss of viability in JAK2V617F-driven Ba/F3 cells | Ba/F3 EpoR-JAK2V617F viability, ATP luminescence | inhibition, % at 5.6 µM | 1.1% of 220,000 active;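 active = inhibition above the campaign mean plus 3 SD over all tested compounds, cut at about 24% in these data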;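 note: cytokine-independent growth of Ba/F3 cells driven by EpoR plus mutant JAK2; 0% = DMSO-treated cells and 100% = JAK inhibitor I control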
APP transl inh: APP translation inhibition; SH-SY5Y APP 5'UTR-luciferase reporter, luminescence; inhibition, % at 2 µM; 0.82% of 190,000 active; AID 1285;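 active = inhibition above a set limit, derived from the sample mean plus 3 SD, cut at about 45% in these data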
IEC-6 tox confirm: IEC-6 cytotoxicity, confirmation assay; shares compounds with IEC-6 cytotox; AID 1907; 63% of 1,900 active; inhibition, % at 5 µM; IEC-6 rat intestinal epithelial viability, luminescence;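 note: 0% = vehicle and 100% = reference cytotoxic drug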
Numbers without * were called inactive; / = not tested or not shown. An excerpt weighted towards active compounds, which were near 2.2% of everything screened. Cut-off read from the data, not from the text of the source, unless noted: active = inhibition above about 22%; inactive = the rest.

SMILES	IEC-6 cytotox	MT stabilizer	BaF3 tox	bCat nuc transl	Ba/F3 V617F tox	APP transl inh	IEC-6 tox confirm
c1ccc2c(c1)ccc1ncccc12	-0.3	2.1	7.1	-0.9	-0.5	17.8	/
CCOC(=O)c1[nH]c(C)c(/C(O)=C2\C(=O)C(=O)N(CCCN3CCOCC3)C2c2cccs2)c1C (stereo not given)	58.7*	/	71.8*	-5.4	69.7*	/	10.0
Cc1[nH]n(-c2ccccc2)c(=O)c1/C=N/NC(=O)c1ccccc1F	30.0*	/	/	/	/	/	16.1
CC(=O)Nc1ccc2nc(NC(=O)c3ccc([N+](=O)[O-])o3)sc2c1	56.5*	/	/	/	/	/	13.1
Cc1ccc(S(=O)(=O)/N=C2/C=C(Sc3ncn[nH]3)C(=O)c3ccccc32)cc1	25.6*	1.8	72.0*	-1.2	73.1*	64.2*	-3.0
COCCOC(=O)c1[nH]c2c(c1C)C(=O)CC(c1cccs1)C2 (stereo not given)	78.7*	23.3*	74.8*	21.0	74.1*	85.4*	54.8*
COC(=O)C1CC23C=CCN4CCC5(c6ccccc6NC15C2C)C43 (stereo not given)	87.6*	/	/	/	/	/	59.2*
CC(=O)NC(=S)Nc1ccc(NC(=O)c2cccnc2Cl)cc1	-2.8	/	2.5	0.9	0.6	/	/
CCn1c(=O)cc(OCC(=O)NCc2ccco2)c2ccccc21	1.7	8.6	1.3	-2.6	-3.5	6.0	/
CCN(CC)c1ccc(/C=C/c2cccc[n+]2C)c(OC)c1	28.0*	/	/	/	/	/	29.5*
CCCc1ccc2oc(C(=O)N3CCNC(=O)C3CC(=O)OC)c(C)c2c1 (stereo not given)	1.4	/	/	/	/	/	/
CCN(CC)c1ccc(/C=N/N=C(N)N)c(O)c1	68.9*	6.9	75.3*	77.4*	78.3*	92.2*	56.9*
O=C(CCC(=O)N1CCN(Cc2ccccc2)CC1)Nc1nnc(C2CCCCC2)s1	-11.0	/	/	/	/	/	/
COc1ccc(C(C)=O)cc1COc1cccnc1[N+](=O)[O-]	17.5	/	/	/	/	/	/
CCN(c1ccccc1)S(=O)(=O)c1cc(NC(=O)CSc2n[nH]c(=O)[nH]c2=O)ccc1Cl	-5.0	/	-4.7	1.3	-0.9	/	/
CCc1ccc2[nH]c(C(=O)Nc3ccc(Br)c(C)n3)cc2c1	-1.4	/	/	/	/	/	/
C#CCOCCOCCOCCNc1nc(N2CCN(C(=O)[C@H](Cc3ccc(O)cc3)n3cc(CCO)nn3)CC2)nc(N2CCN(C(=O)[C@H](Cc3ccc(O)cc3)n3cc(CCO)nn3)CC2)n1	-1.9	3.8	-0.1	/	-3.0	0.2	/
Cc1ccc2nc(N/C(=N/S(=O)(=O)c3ccc(F)cc3)c3ccccc3)sc2c1	-1.3	3.8	5.1	-2.6	-2.9	-31.7	/
O=C(O)c1ccc(CNC(=O)c2ccc3c(c2)C(=O)N(Cc2cccnc2)C3=O)cc1	7.3	/	/	/	/	/	/
CN(/N=C/c1ccc(N(C)C)cc1)C1=NS(=O)(=O)c2ccccc21	37.9*	/	/	/	/	/	16.3
COc1cc2c(cc1OC)C(C)N(C(=O)c1cc(C)on1)CC2 (stereo not given)	85.4*	/	/	/	/	/	54.5*
CCN1/C(=C\c2ccc3cc(C)ccc3[n+]2CC)Sc2cc(C)c(C)cc21	36.8*	8.8	71.1*	0.0	100.4*	41.0	28.2*
CC1CCCC(NC(=O)C2CCN(S(=O)(=O)c3cnc[nH]3)CC2)C1C (stereo not given)	-12.3	/	/	/	/	/	/
N#C/C(=C\c1ccccn1)c1ccccn1	28.2*	/	/	/	/	/	17.4
CCCCCCCCNc1ncnc2ccccc12	26.9*	1.1	62.5*	-0.1	69.7*	19.5	13.4
SMILES	IEC-6 cytotox	MT stabilizer	BaF3 tox	bCat nuc transl	Ba/F3 V617F tox	APP transl inh	IEC-6 tox confirm
CCOC(=O)c1[nH]c(C)c(C(=O)OCc2ccccc2F)c1C	51.0*	/	/	/	/	/	37.9*
CSc1nnc(NC(=O)c2nc(S(=O)(=O)Cc3cccc(C)c3)ncc2Cl)s1	44.8*	/	/	/	/	/	18.8
O=[N+]([O-])CC(c1ccc(F)cc1)c1c[nH]c2ccccc12 (stereo not given)	46.7*	/	/	/	/	/	29.3*
O=C(CCNC(=O)C1CCN(S(=O)(=O)c2ccccc2)CC1)Nc1cccc(C(F)(F)F)c1	6.3	/	/	/	/	/	/
Cc1cccc(CSc2cccc3cccnc23)c1	32.3*	4.3	-1.7	/	6.0	34.7	37.2*
O=C(Oc1c(CN2CCOCC2)cc(Cl)c2cccnc12)c1ccccc1Br	24.5*	/	1.3	-2.7	-2.6	/	21.0
O=C(Nc1ccc(N2CCCC2)cc1)c1ccc(Cl)cc1Cl	0.5	/	/	/	/	/	/
COc1ccc2[nH]c(C)cc(=O)c2c1	3.2	2.8	2.9	0.7	4.0	-2.0	/
COc1ccc(/C=N/Nc2snc(SC)c2C#N)cc1OC	41.0*	2.9	3.2	1.7	-0.1	-91.9	31.4*
COCCN(C(=O)Nc1ccccc1OC)c1nc2ccccc2s1	45.1*	/	/	/	/	/	31.3*
CCC[C@@H](CNC)NC[C@H](Cc1ccccc1)NCCCCc1ccccc1	23.8*	/	/	/	/	/	101.1*
CCn1nc(C)cc1-c1nnc(Sc2ncc([N+](=O)[O-])s2)n1C	101.9*	/	/	/	/	/	25.5*
COc1ccccc1/C=C/C(=O)NCc1ccccn1	3.3	4.0	3.6	0.5	-5.6	4.4	/
Cc1cccc(OCCCN2C(=O)C(=O)c3cc(C)ccc32)c1	43.8*	2.6	6.5	0.1	3.7	39.5	14.7
O=C(N/N=C/c1cc(Br)cc(Br)c1O)c1ccncc1	24.0*	1.9	-5.1	-1.3	4.1	25.9	13.9
Cc1ccc(C)c(C(=O)CSc2nc3ccccc3c(=O)[nH]2)c1	44.0*	4.1	8.4	2.0	-0.1	-13.7	48.0*
N#CNC(=Nc1ccc(Cl)cc1)Oc1ccccc1	10.1	/	3.0	0.1	-3.1	/	/
O=C(Nc1ccc(N2CCCC2)cc1)c1cc(Cl)ccc1Cl	56.5*	/	/	/	/	/	27.1*
O=C(CC1CC2CCC1C2)Nc1nc(-c2ccccn2)cs1 (stereo not given)	28.7*	9.7	7.2	1.5	4.0	-37.2	6.4
Cc1ccc(-c2csc3nc(SCC(=O)Nc4ccc(Cl)c(C(=O)O)c4)[nH]c(=O)c23)cc1	-19.1	/	/	/	/	/	/
CCOc1ccc2[nH]c(C(=O)N/N=C/c3ccc(OC)cc3)cc2c1	84.4*	/	/	/	/	/	58.0*
O=C(NC(=S)NNC(=O)c1ccccc1O)c1cccs1	-11.2	/	/	/	/	/	/
COc1ccc(C(=O)N2CCCc3ccccc32)cc1OC	-1.6	/	/	/	/	/	/
COc1ccc(Cl)cc1NC(=O)CSc1nc(Nc2ccccc2)nc(N2CCOCC2)n1	30.4*	/	/	/	/	/	11.9
C=C1C(=O)[C@@]23[C@H](O)C[C@@H]4C(C)(C)CC[C@H](O)[C@@]4(C)[C@@H]2CC[C@@H]1[C@H]3O	65.2*	25.5*	91.9*	/	97.9*	83.8*	44.4*
Cc1cc2c(Nc3ccccc3)ncnc2s1	20.2	5.6	5.1	0.7	-3.8	-13.0	/
Cc1ccc(NC(=S)c2nc3ccccc3[nH]2)c(C)c1	5.3	4.0	2.7	-4.3	-4.1	-133.4	/
CN1C(C(=O)NCc2ccc(OC(F)(F)F)cc2)CC2Cn3c(nc4ccccc43)C21 (stereo not given)	/	/	/	0.5	/	/	/
O=[N+]([O-])c1cc(Cl)cc2c1nc(NCCO)c1ccccc12	24.6*	/	7.5	5.1	-0.8	/	25.7*

From PubChem
